In series [1] the test system is KB. As to the kind of experiment: In vitro inhibition of growth of KB cells (cytotoxic assay). The series is classed as functional, cell-based, Homo sapiens.
Series [2] relates to Mus musculus. As to the kind of experiment: In vivo ratio of median survival time of drug-treated to control, untreated tumor-bearing mice at a dose of 4 mg/kg for 5 days. Format: functional. In a few lines:
(§1)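 Male Swiss nu/nu mice, about 5 weeks old, acclimated 1 week. LOX melanoma was first grown sc in nude mice, then made into a single-cell suspension with RBCs lysed by ammonium chloride. Each mouse got 2×10^6 LOX cells ip in PBS. From the next day, compound was given ip in 45% hydroxypropyl β-cyclodextrin in water. T/C is median survival of treated over untreated controls, as a percentage. Five mice per group.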

Series [3] concerns CX-1. As to the kind of experiment: In vitro inhibition of growth of human carcinoma CX-1 cell line (clonogenic assay). Format: functional, cell-based.
The test system of series [4] is Mus musculus. Nature of the series: In vivo ratio of median survival time of drug-treated to control, untreated tumor-bearing mice at a dose of 10 mg/kg for 5 days. The series is classed as functional.
Series [5] in a line: Lethal dose when administered intraperitoneally. The series is classed as toxicity. Conditions: mouse, ip.
The nature of series [6]: Lethal dose when administered intravenously. The series is classed as toxicity. Conditions: mouse, iv.
Series [7] concerns CV-1. As to the kind of experiment: Compound was tested in vitro for inhibition of growth of cytotoxic CV-1 cell line. The series is classed as functional, cell-based, Homo sapiens. To be noted: Chlorocebus aethiops.
For series [8], the system named is Mus musculus. Nature of the series: Tumor inhibition (TI) ratio at a dose of 3 mg/kg for 4 day. Format: functional. In a few lines: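 BDF1 mice (male, inbred, 5-week-old, ~1 week acclimation) implanted sc with 5 × 10^5 CA755 cells; compound given iv in 0.9% saline (0.2 mL/20 g body weight), 3 mg/kg/day × 4. Tumors weighed at day 11; inhibition (%) = (A − B)/A × 100, A and B being mean control and treated tumor weights. Five mice per group; Bartlett's, Dunnett's, Scheffé's tests.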

The nature of series [9]: The solubility in 0.9% saline was determined. Format: ADME.
Series [10] relates to Mus musculus. Nature of the series: In vivo ratio of median survival time of drug-treated to control, untreated tumor-bearing mice at a dose of 5 mg/kg for 4 day. The series is classed as functional.
A short description of series [11]: The solubility in water was determined. The series is classed as ADME.
Series [12] has as its system CV-1. Nature of the series: The IC50 value for 50%inhibition of cells on clonogenic CV-1 […] cytotoxic cell lines. Format: functional, cell-based. Conditions: Chlorocebus aethiops. In a few lines:
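CV-1 cytotoxicity assay: cells seeded at 4×10^4 per 20 mm plate at 37 °C in 5% CO2. Next day, cells were exposed to varying compound concentrations for 1 week, stained with crystal violet, and viable cells counted.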

Series [13] deals with Mus musculus. As to the kind of experiment: In vivo ratio of median survival time of drug-treated to control, untreated tumor-bearing mice at a dose of 5 mg/kg for 5 days. Format: functional.
Series [14] concerns Mus musculus. As to the kind of experiment: In vivo ratio of median survival time of drug-treated to control, untreated tumor-bearing mice at a dose of 2 mg/kg for 5 days. The series is classed as functional.
The test system of series [15] is Mus musculus. Nature of the series: In vivo ratio of median survival time of drug-treated to control, untreated tumor-bearing mice at a dose of 10 mg/kg for 1 day. The series is classed as functional.
Series [16] has as its system Mus musculus. Nature of the series: In vivo ratio of median survival time of drug-treated to control, untreated tumor-bearing mice at a dose of 5 mg/kg for 3 days. The series is classed as functional.
Series [17] concerns Mus musculus. Nature of the series: In vivo ratio of median survival time of drug-treated to control, untreated tumor-bearing mice at a dose of 4 mg/kg for 7 days. Format: functional.
Series [18] has as its system Mus musculus. As to the kind of experiment: Tumor inhibition (TI) ratio at a dose of 1 mg/kg for 4 day. Format: functional.
Series [19] relates to Mus musculus. As to the kind of experiment: In vivo ratio of median survival time of drug-treated to control, untreated tumor-bearing mice at a dose of 7 mg/kg for 5 days. The series is classed as functional. In a few lines: as §1

Where only a bound is given, the exact number is not on record here.

What is called IC50 is the concentration at which inhibition is half-maximal. Lower therefore signals greater potency in that assay. By T/C is commonly meant the ratio of treated to control. `CCN1C=CC=C/C1=C\C=c1/s/c(=C\c2sc3ccc4ccccc4c3[n+]2CC)n(CC)c1=O.[Cl-]`: the IC50 in series [1] (Homo sapiens, KB) came out at 0.77 µM; in series [3] (Homo sapiens, CX-1), 0.08 µM. The T/C in series [2] was 122%.
The matching figures for `CC(=O)[O-].CCn1c(=O)/c(=C2\SCCN2C)s/c1=C\c1sc2ccc3ccccc3c2[n+]1CC`: 0.25 µM, 0.16 µM and 106%.
With `CC(=O)[O-].CCN1/C(=C/C=c2\s/c(=C\C3=[N+](CC)CCS3)n(CC)c2=O)C=Cc2ccccc21`, the half-maximal inhibitory concentration (IC50) turned out to be 0.91 µM in [1] (Homo sapiens, KB) and 0.16 µM in series [3] (Homo sapiens, CX-1). For the same molecule, the T/C in [4] stood at 143%.
The LD50 is the dose at which mortality reaches 50%. For the molecule `CC(=O)[O-].CCn1c(=O)/c(=C2\Sc3ccccc3N2C)s/c1=C\c1scc(C)[n+]1CC`, the LD50 was found to be 30 mg/kg in series [5] and 20 mg/kg in series [6]. Moreover, the IC50 in series [1] (Homo sapiens, KB) was found to be 0.95 µM; in series [3] (Homo sapiens, CX-1), 0.11 µM; in [7], 23.6 µM. In [2], the T/C is reported as over 173%.
As for `CCN1CCS/C1=C\C=c1/s/c(=C\c2sc3c4ccccc4ccc3[n+]2CC)n(CC)c1=O`, the IC50 in [1] (Homo sapiens, KB) amounted to 0.32 µM; in series [3] (Homo sapiens, CX-1), 0.02 µM.
Take `CC(=O)[O-].CCn1c(=O)/c(=C2\Sc3ccccc3N2C)s/c1=C\C1CCC[n+]2c1sc1ccccc12` (stereo unspecified): the figures for the LD50 in series [5] and in [6] were 30 mg/kg and 3 mg/kg, respectively. Besides, the IC50 in series [1] (Homo sapiens, KB) is 0.23 µM; in series [3] (Homo sapiens, CX-1), 0.23 µM; in series [7] it was 2.9 µM. In series [2], the T/C is on record as over 208%.
By solubility is commonly meant how much of the substance goes into solution per volume. A higher solubility goes with much dissolved substance. In the case of `CCn1c(=O)/c(=C2\Sc3ccccc3N2C)s/c1=C\c1cccc[n+]1CC.[Cl-]`, in series [8], the TI is listed as 75.5%. Moreover, the figures for the LD50 in series [5] and in series [6] were 50 mg/kg and 20 mg/kg, respectively. The molecule also yielded an IC50 in series [1] (kb) of 0.81 µM. Also, the solubility in series [9] and in [11] was over 5 mg/mL in each case. Further, the T/C in [10] is recorded as over 344%.
On to `CC(=O)[O-].CCn1c(=O)/c(=C2\Sc3ccccc3N2C)s/c1=C\c1cccc[n+]1CC`, for which the results for the IC50 in series [12], in series [1] (kb) and in series [3] (cx-1) were 63.2 µM, 0.86 µM and 1.1 µM, respectively. For the same molecule, in [8], the TI came out at 76.5%. Besides, the LD50 in series [5] amounted to 50 mg/kg; in [6], 20 mg/kg. Moreover, the T/C in series [13] was over 310%. Further, the solubility in series [9] and in series [11] was over 5 mg/mL in each case.
In the case of `CC(=O)[O-].CCn1c(=O)/c(=C2\Sc3ccccc3N2C)s/c1=C\c1ccc2ccccc2[n+]1CC`, the LD50 in series [5] worked out at 30 mg/kg; in series [6] it was 10 mg/kg. The IC50 in [1] (Homo sapiens, KB) stood at 0.28 µM; in [3] (Homo sapiens, CX-1), 0.28 µM; in series [7], 8.7 µM. In addition, the T/C in series [14] is 124%.
As to `CC(=O)[O-].CCN1C(C)=CS/C1=C\C=c1/s/c(=C\c2sc3ccccc3[n+]2CC)n(CC)c1=O`, the IC50 in series [1] (Homo sapiens, KB) was found to be 0.25 µM; in series [3] (Homo sapiens, CX-1), 0.06 µM. Also, in series [15], the T/C came to 138%.
For `CCn1c(=O)/c(=C2\Oc3ccccc3N2C)s/c1=C\c1cccc[n+]1CC`, the IC50 in [1] (Homo sapiens, KB) is 3.73 µM; in series [3] (Homo sapiens, CX-1) it was over 2.4 µM.
Regarding `CC(=O)[O-].CCn1c(=O)/c(=C2\Sc3ccc4ccccc4c3N2C)s/c1=C\c1oc2c3ccccc3ccc2[n+]1CC`, the IC50 in [1] (Homo sapiens, KB) is 0.08 µM; in [3] (Homo sapiens, CX-1), 0.68 µM. Besides, the T/C in series [14] was 120%.
For `CCn1c(=O)/c(=C2\C=CC=CN2C)s/c1=C\c1sc2ccccc2[n+]1CC`, the IC50 in series [1] (Homo sapiens, KB) was determined as 2.17 µM; in series [3] (Homo sapiens, CX-1) it was 1.76 µM.
With `CCn1c(=O)/c(=C/C=C2/N(C)c3ccccc3C2(C)C)s/c1=C\c1oc2c3ccccc3ccc2[n+]1CC.Cc1ccc(S(=O)(=O)[O-])cc1`, the T/C in [16] is 94%. Besides, the IC50 is 0.27 µM in series [1] (Homo sapiens, KB) and 0.01 µM in series [3] (Homo sapiens, CX-1).
With `CCn1c(=O)/c(=C/C=C2\Sc3ccc4ccccc4c3N2C)s/c1=C\c1scc(C)[n+]1CC`, the IC50 in series [1] (Homo sapiens, KB) is 2 µM; in series [3] (Homo sapiens, CX-1), over 1.8 µM.
Regarding `CC(=O)[O-].CCn1c(=O)/c(=C2\Sc3ccccc3N2C)s/c1=C\c1sc2ccccc2[n+]1CC`, the results for the LD50 in [5] and in series [6] were 30 mg/kg and 5 mg/kg, respectively. The IC50 was 0.06 µM in series [1] (Homo sapiens, KB); 0.06 µM in series [3] (Homo sapiens, CX-1); 1.4 µM in series [7]. Besides, in [17], the T/C was 163%. Moreover, the TI in series [18] is listed as 59.4%.
Regarding `CCn1c(=O)/c(=C2\Sc3ccc4ccccc4c3N2C)s/c1=C\c1sc2c3ccccc3ccc2[n+]1CC.[Cl-]`, the IC50 in series [1] (Homo sapiens, KB) came out at 0.34 µM; in [3] (Homo sapiens, CX-1), 0.05 µM. The T/C in series [19] was 112%.
With `CC(=O)[O-].CCn1c(=O)/c(=C2\Sc3ccccc3N2C)s/c1=C\C1=[N+](CC)CCS1`, the LD50 in [5] was 40 mg/kg; in [6], 15 mg/kg. Also, the IC50 in series [1] (Homo sapiens, KB) was found to be 6.22 µM; in series [3] (Homo sapiens, CX-1), 1.04 µM; in series [7], 13.2 µM. The T/C in [14] stood at 133%.
As for `CCN1CCS/C1=C\C=c1/s/c(=C\c2sc3c4ccccc4ccc3[n+]2CCC(=O)O)n(CC)c1=O`, the IC50 was over 15 µM in [1] (Homo sapiens, KB) and over 1.5 µM in series [3] (Homo sapiens, CX-1).
The matching figures for `CCN1CCS/C1=C\C=c1/s/c(=C\c2sc3c4ccccc4ccc3[n+]2C)n(CC)c1=O`: 0.49 µM and 0.03 µM.
The matching figures for `CCCC[n+]1c(/C=c2\s/c(=C\C=C3/SCCN3CC)c(=O)n2CC)sc2c3ccccc3ccc21`: 0.46 µM and 0.03 µM.
As to `CCN1/C(=C/C=c2\s/c(=C\c3sc4ccc5ccccc5c4[n+]3CC)n(CC)c2=O)Sc2ccc3ccccc3c21.Cc1ccc(S(=O)(=O)[O-])cc1`, the IC50 in series [1] (Homo sapiens, KB) turned out to be 0.21 µM; in series [3] (Homo sapiens, CX-1) it was 0.04 µM. Also, the T/C in series [4] is listed as 126%.
On to `CCN1CCS/C1=C\C=c1/s/c(=C\c2sc3c4ccccc4ccc3[n+]2CCO)n(CC)c1=O`, for which, in series [3] (Homo sapiens, CX-1), the half-inhibitory concentration (IC50) came to 0.39 µM.
`CCn1c(=O)/c(=C2\Sc3ccccc3N2C)s/c1=C\c1cccc[n+]1CC.[I-]`: the IC50 is 46.8 µM in [1] (kb) and 0.8 µM in series [3] (cx-1). The solubility in series [9] is under 0.1 mg/mL; in series [11] it was 0.2 mg/mL.
Turning to `CC(=O)[O-].CCn1c(=O)/c(=C2\Sc3ccccc3N2C)s/c1=C\c1oc2ccccc2[n+]1CC`, the LD50 is 10 mg/kg in series [5] and over 10 mg/kg in [6]. For the same molecule, the IC50 in [1] (Homo sapiens, KB) was found to be 1.13 µM; in [3] (Homo sapiens, CX-1), 0.18 µM; in series [7], 14.7 µM. In addition, the T/C in [13] is recorded as 140%.

Source of the values: ChEMBL document CHEMBL1131199, “Structure-activity of novel rhodacyanine dyes as antitumor agents” (J Med Chem, 1998).
